# In ChEMBL document CHEMBL1149797, “Synthesis and in vitro antibacterial activities of novel oxazolidinones” (Eur J Med Chem, 2008):
# Columns and labels:
# Assay type in all cases: functional
# [1] = test system: Staphylococcus aureus; assay: Antibacterial activity against Staphylococcus aureus ATCC 25923 by broth microdilution technique
# Procedure, shortened: (§1)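 Broth microdilution per CLSI (NCCLS) guidelines. Compounds were dissolved in DMSO with water added to give an 80% DMSO stock, then diluted 1:10 to working solutions in water or medium. They were tested at 0.125, 0.25, 0.5, 1, 2, 4, 8 and 16 (two-fold series) against the final inoculum. Each run included sterility controls and vehicle controls (plain medium; 4%, 2%, 1% DMSO). MIC was read as growth inhibition.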
# [2] = test system: Enterococcus faecalis; assay: Antibacterial activity against Enterococcus faecalis ATCC 35550 by broth microdilution technique; procedure, shortened: as §1
# [3] = test system: Streptococcus pyogenes; assay: Antibacterial activity against Streptococcus pyogenes ATCC 14289 by broth microdilution technique; procedure, shortened: as §1
# [4] = test system: Bacillus cereus; assay: Antibacterial activity against Bacillus cereus ATCC 11778 by broth microdilution technique; procedure, shortened: as §1
# [5] = test system: Bacillus pumilus; assay: Antibacterial activity against Bacillus pumilus ATCC 14884 by broth microdilution technique; procedure, shortened: as §1
# [6] = test system: Staphylococcus epidermidis; assay: Antibacterial activity against Staphylococcus epidermidis ATCC 155 by broth microdilution technique; procedure, shortened: as §1
# [7] = test system: Staphylococcus aureus; assay: Antibacterial activity against Staphylococcus aureus ATCC 9144 by broth microdilution technique
# Procedure, shortened: (§2)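 Broth microdilution per NCCLS/CLSI. Compounds dissolved in DMSO with water added to give an 80% DMSO stock. Stock diluted 1:10 in 4-8% DMSO in water or medium to make the working solution. Tested at […]. Sterility controls run with each set. Inoculum viability controls included plain medium and 4%, 2% and 1% DMSO vehicle. MIC taken as growth inhibition.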
# [8] = test system: Staphylococcus aureus; assay: Antibacterial activity against Staphylococcus aureus ATCC 29213 by broth microdilution technique; procedure, shortened: as §2
# [9] = test system: Streptococcus pneumoniae; assay: Antibacterial activity against multidrug-resistant Streptococcus pneumoniae ATCC 700904 by broth microdilution technique; procedure, shortened: as §2
# [10] = test system: Staphylococcus aureus; assay: Antibacterial activity against linezolid-resistant Staphylococcus aureus NRS 120 with G 2576T mutation by broth microdilution technique; procedure, shortened: as §2
# [11] = test system: Enterococcus faecalis; assay: Antibacterial activity against multidrug-resistant Enterococcus faecalis ATCC 700802 by broth microdilution technique; procedure, shortened: as §2
# [12] = test system: Staphylococcus aureus; assay: Antibacterial activity against methicillin-resistant Staphylococcus aureus ATCC 700699 by broth microdilution technique; procedure, shortened: as §2
# [13] = test system: Enterococcus faecalis; assay: Antibacterial activity against Enterococcus faecalis ATCC 14506 by broth microdilution technique; procedure, shortened: as §1
# [14] = test system: Staphylococcus aureus; assay: Antibacterial activity against linezolid-resistant Staphylococcus aureus NRS 119 with G 2576T mutation by broth microdilution technique; procedure, shortened: as §2
# [15] = test system: Enterococcus faecium; assay: Antibacterial activity against vancomycin-resistant Enterococcus faecium ATCC 700221 by broth microdilution technique; procedure, shortened: as §2
# [16] = test system: Staphylococcus aureus; assay: Antibacterial activity against Staphylococcus aureus ATCC 14154 by broth microdilution technique; procedure, shortened: as §2
SMILES,MIC [1],MIC [2],MIC [3],MIC [4],MIC [5],MIC [6],MIC [7],MIC [8],MIC [9],MIC [10],MIC [11],MIC [12],MIC [13],MIC [14],MIC [15],MIC [16]
CC(=O)NC[C@H]1CN(c2ccc(N3CCN(C(=O)/C=C/c4ccncc4)CC3)c(F)c2)C(=O)O1,4 µg/mL,2 µg/mL,0.5 µg/mL,1 µg/mL,1 µg/mL,2 µg/mL,,,,,,,,,,
CC(=O)NC[C@H]1CN(c2ccc(N3CCN(C(=O)/C=C/c4ccc([N+](=O)[O-])o4)CC3)c(F)c2)C(=O)O1,0.12 µg/mL,0.25 µg/mL,≤ 0.12 µg/mL,≤ 0.12 µg/mL,≤ 0.12 µg/mL,≤ 0.12 µg/mL,0.12 µg/mL,0.12 µg/mL,0.25 µg/mL,2 µg/mL,0.5 µg/mL,0.12 µg/mL,0.25 µg/mL,2 µg/mL,0.12 µg/mL,0.12 µg/mL
CC(=O)NC[C@H]1CN(c2ccc(N3CCN(C(=O)/C=C/c4cccs4)CC3)c(F)c2)C(=O)O1,1 µg/mL,0.5 µg/mL,1 µg/mL,0.5 µg/mL,0.5 µg/mL,0.5 µg/mL,,,,,,,,,,
CC(=O)NC[C@H]1CN(c2ccc(N3CCN(C/C=C/c4ccco4)CC3)c(F)c2)C(=O)O1,2 µg/mL,2 µg/mL,0.5 µg/mL,0.5 µg/mL,2 µg/mL,8 µg/mL,,,,,,,,,,
CC(=O)NC[C@H]1CN(c2ccc(N3CCN(C/C=C/c4ccc([N+](=O)[O-])o4)CC3)c(F)c2)C(=O)O1,1 µg/mL,1 µg/mL,0.12 µg/mL,0.25 µg/mL,0.25 µg/mL,0.5 µg/mL,,,,,,,,,,

# More lines, main results first:
MIC [1],MIC [2],MIC [3],MIC [4],MIC [5],MIC [6],SMILES,MIC [7],MIC [8],MIC [9],MIC [10],MIC [11],MIC [12],MIC [13],MIC [14],MIC [15],MIC [16]
1 µg/mL,1 µg/mL,1 µg/mL,1 µg/mL,1 µg/mL,0.5 µg/mL,CC(=O)NC[C@H]1CN(c2ccc(N3CCN(C(=O)/C=C/c4ccc[nH]4)CC3)c(F)c2)C(=O)O1,,,,,,,,,,
0.5 µg/mL,0.5 µg/mL,,0.5 µg/mL,0.5 µg/mL,1 µg/mL,CC(=O)NC[C@H]1CN(c2ccc(N3CCN(C(=O)/C=C/c4ccsc4)CC3)c(F)c2)C(=O)O1,,,,,,,,,,
0.5 µg/mL,0.5 µg/mL,,0.5 µg/mL,0.5 µg/mL,1 µg/mL,CC(=O)NC[C@H]1CN(c2ccc(N3CCN(C(=O)/C=C/c4ccco4)CC3)c(F)c2)C(=O)O1,,,,,,,,,,
2 µg/mL,1 µg/mL,0.5 µg/mL,1 µg/mL,1 µg/mL,0.5 µg/mL,CC(=O)NC[C@H]1CN(c2ccc(N3CCN(C(=O)/C=C/c4ccc(C)o4)CC3)c(F)c2)C(=O)O1,,,,,,,,,,
2 µg/mL,4 µg/mL,2 µg/mL,4 µg/mL,4 µg/mL,2 µg/mL,CC(=O)NC[C@H]1CN(c2ccc(N3CCN(C(=O)/C=C/c4ccc(COC(C)=O)o4)CC3)c(F)c2)C(=O)O1,,,,,,,,,,
